# Results: ChEMBL document CHEMBL4513216, “Probing the Open Global Health Chemical Diversity Library for Multistage-Active Starting Points for Next-Generation Antimalarials” (ACS Infect Dis, 2020)
# Test: Toxicity liver stage against HepG2, at 10uM
# Type: cell-based
# Design: test concentration 10 uM, cell line HepG2-A16-CD81EGFP
# Conditions: human, HepG2-A16-CD81EGFP cells; read-out: INHIBITION
# Outline: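 Uninfected HepG2-A16-CD81EGFP cells, 3 × 10^3 per well, 1536-well, plated on prespotted compound at 10 μM final, parasite-free screening media added to match infected plates; puromycin 10 μM positive, DMSO 0.5% negative; run in parallel with 48 h PbLuc assay at 37 °C, 5% CO2; viability by CellTiter-Glo luminescence, normalized to controls.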
row,Compound,cytotoxicity at 10 µM [%]
1,COc1cccc2c3c(c(=O)[nH]c12)CC(C)(C)O3,-6.1
2,C/N=C1\c2cc3cc(OC)ccc3n2CCN1C,-10.1
3,Cc1ccc2[nH]c(CO[C@H]3CN(c4ccc(C#N)cn4)C[C@H]3F)nc2c1,-1.6
4,CC(C)N[C@@H]1CO[C@H](CNC(=O)c2ccccc2)[C@H]1O,-5.73
5,CC(=O)N[C@H]1CCN2C(=O)[C@@H](Cc3c[nH]c4ccccc34)NC(=O)[C@H]12,-0.639
6,COc1ccc(CN2CCOC[C@H](OCc3ccccc3)C2)cc1,2.79
7,COCCCNC(=O)c1cn(C(C)(C)C)c2ncccc12,0.0915
8,COc1ccc(C2SC(C)=Nc3c2c(=O)[nH]n3C2CCCC2)cc1O (centres undefined),9.98
9,COc1ccc2nnc(CCCC(=O)NCc3ccccc3F)n2n1,-0.524
10,O=c1cc2c(nn1CN1CCN(c3ccc(F)cc3)CC1)CCC2,-2.15
11,O=C(c1ccoc1)N1CC[C@H]2[C@H]1CCN2CC1CC1,2.5
12,CO[C@@H]1CCN(C(=O)c2cc(C)on2)C[C@@H]1Cc1ccccc1,1.11
13,COCC(=O)N1CCc2nc(C(=O)N(C)C)sc2CC1,15.5
14,CCc1cnc(N2C[C@@H]3[C@@H](C(=O)NCC(C)C)CCS(=O)(=O)[C@@H]3C2)nc1,-135
15,c1cncc(COCC2CN(Cc3ccco3)Cc3nccn3C2)c1 (centres undefined),-157
16,CCC(=O)N1CCC2(CC1)CC(NC(=O)N(C)C)c1cc(C)ccc12 (centres undefined),8.39
17,Cc1noc([C@H]2CC[C@@H]3[C@@H](CCN3S(=O)(=O)C3CC3)O2)n1,-1.98
18,O=C(c1c[nH]cn1)N1CCCn2c(nnc2Cn2cccc2)C1,0.399
19,COCCNC(=O)c1c(-n2cnnn2)sc2c1CCCC2,3.51
20,CN(C)CCNC(=O)CNC(=O)N1CCc2c([nH]c3ccc(Cl)cc23)C1,7.36
21,COc1ccc2c(c1)CC(NC(=O)NCc1cccs1)CO2 (centres undefined),7.52
22,CC(C)N(C)C(=O)C1=NOC2(CCN(C(=O)c3ccc(Cl)cc3)C2)C1 (centres undefined),-16.7

row,Compound,cytotoxicity at 10 µM [%]
1,Cn1cc(C(=O)N2C[C@@H]3COC[C@]3(COCc3cccnc3)C2)cn1,-0.8
2,O=C(c1ccc[nH]1)N1CCCC2(CCN(c3ccsc3)C2=O)C1 (centres undefined),-0.449
3,CCn1cc(CN(C)C(=O)c2cc(C(F)(F)F)n(C)n2)cn1,10.4
4,Cn1c(=O)n(C)c2nc(Cl)c(CC(=O)c3ccccc3)n2c1=O,-13.9
5,Cc1cc(C)n(CC(=O)N2CCC(c3nc(C(C)C)no3)CC2)n1,9.1
6,Cc1nc2[nH]cnc(Nc3cc(C)n(C)n3)c-2n1,6.69
7,CNC(=O)C1CN(C(=O)Cc2ccc(OC)cc2)Cc2cn(C)nc21 (centres undefined),2.99
8,c1cnc(Nc2cncc(C3CCCN(c4cnccn4)C3)n2)nc1 (centres undefined),-8.74
9,CC(C)S(=O)(=O)CC(=O)N1CCCC(n2ccnc2)C1 (centres undefined),10.2
10,OCCCN1CCCC1c1ccc(Br)cc1 (centres undefined),2.94
11,CC(C)C(CCO)NC(=O)Nc1ccc(-c2csnn2)cc1 (centres undefined),-10
12,COCCn1cc(NC(=O)NC(C)c2ccc(Cl)s2)cn1 (centres undefined),7.25
13,CCc1ncc(C(=O)N2CCN(c3nc(C)cc(OC)n3)CC2)s1,1.1
14,O=C(Cn1ccc(=O)[nH]c1=O)NCC1Cc2ccccc2O1 (centres undefined),3.74
15,CCn1nc(C)c(CNC(=O)NCC(C)(O)c2ccccc2)c1C (centres undefined),-7.12
16,CN(C)c1ccc(C(=O)N2CCCC2c2ccc(Cl)cc2)nn1 (centres undefined),-10.7
17,CCOCCCNC(=O)Cc1cccc(F)c1,12.1
18,COCCn1cc(C(=O)N2CCCC2c2ccc(F)cc2)ccc1=O (centres undefined),-0.12
19,c1ccc(-c2nc(CN3CCOC(Cn4cccn4)C3)cs2)cc1 (centres undefined),8.62
20,O=C(NCC1CC1)c1cnc(-c2ccccc2)nc1,7.5
21,Cc1cccc(CNC(=O)Nc2ccn(CCCC(=O)N(C)C)n2)c1,2
22,CC(Oc1ccccc1C(F)(F)F)C(=O)NCC(=O)N1CCCC1 (centres undefined),5.12

row,Compound,cytotoxicity at 10 µM [%]
1,CN(C(=O)CN(Cc1cccc(O)c1)C1CCC(O)CC1)C1CC1 (centres undefined),-0.586
2,Cn1ccnc1COc1ccc(CSc2nnnn2C)cc1,-0.613
3,COCCSc1ccc(C(C)NC(=O)Nc2cn[nH]c2)cc1 (centres undefined),8.88
4,Cc1cn2nc(Sc3nnc(C(C)C)n3C)sc2n1,2.3
5,Brc1cccc(C2(CNCc3cc[nH]c3)CCOCC2)c1,8.95
6,CS(=O)(=O)NCC(=O)NC1(c2ccc(Cl)c(Cl)c2)CC1,-10.7
7,O=C(CSCc1ccncc1)N(Cc1ccsc1)C1CC1,-11.2
8,NC(=O)c1ccc(NC(=O)CCN2CCCC(N3CCCC3)C2)cc1 (centres undefined),-8.59
9,CCn1nc(C)cc1C(=O)N1C[C@@H]2C[C@@H](c3noc(C)n3)O[C@@H]2C1,8.06
10,NC(=O)N1CCc2ncc(CNC(=O)CC3CC3)n2CC1,2.11
11,CC(C)NC(=O)N1CCC2(CC1)Cc1ccccc1CN(C)C2=O,5.55
12,COCCN(C)C(=O)c1nc2c(s1)CCCN2c1ccc(C)nn1,-2.4
13,COCCN1CCN(Cc2ccoc2)Cc2cccnc21,-75
14,O=C(NCc1ccncc1)C1=NOC2(CCCNC2)C1 (centres undefined),5.31
15,CCN1CCC(CC(=O)NCc2cc(C)nn2C)CC1,-14.5
16,CN1CCC(Cc2noc(CCc3nc4ccccc4nc3O)n2)CC1,7.23
17,Cn1cc2ncn(C3CCN(c4ccccc4F)CC3)c(=O)c2n1,4.44
18,CNc1nc(C)cc(N2CCC(C(=O)O)(n3ccc(C(C)C)n3)CC2)n1,1.52
19,N#Cc1cccc(N2CCC(c3nccn3Cc3cscn3)CC2)n1,1.46
20,COc1nc2c(cc1C(=O)NCCc1nc3c(s1)CCC3)CCC2,5.05
21,Cc1nc2c(c(=O)n1C)CN(C(=O)C1CCN(C(=O)C3CCC3)CC1)C2,-3.54
22,O=C(c1ccc(S(=O)(=O)NCc2ccon2)cc1)N1CCCCCC1,0.424

row,Compound,cytotoxicity at 10 µM [%]
1,COc1cnc(N2CCC(c3ncc[nH]3)CC2)nc1,0.852
2,CC(C)c1cc(N2CCSCC2)n2nccc2n1,4.66
3,CC(C)(CN1CCCC1)CN1CCC(Cn2cc(CCO)nn2)CC1,1.87
4,Cc1ccc(C2(O)CCN(C(=O)c3cccc(S(C)(=O)=O)c3)CC2)nc1,-5.3
5,Cc1cc(C2CCCN2C(=O)Cn2c(C)cc(=O)c3ccccc32)on1 (centres undefined),-9.02
6,O[C@@]1(CNCC2(Cn3ccnc3)CC2)CCCN2CCCC[C@@H]21,5.09
7,CCCN1CC2(CCN(C)CC2)CC1C(=O)NCc1cc(C)nn1C (centres undefined),0.318
8,Cc1ccc(CC2COc3ccccc3C2)c(N)n1 (centres undefined),-7.12
9,CCCC1COCCN1Cc1ccc(S(=O)(=O)NC)cc1 (centres undefined),-142
10,Cc1cc(=O)[nH]c(CCNC(=O)C(c2ccc(F)cc2)N(C)C)n1 (centres undefined),-9.78
11,CC(C)c1cc(N2CCC(N)CC2)n2nccc2n1,-18.1
12,CC(C)C(NC(=O)NCCNc1ncccn1)c1cccs1 (centres undefined),2.71
13,CN(C)c1cc(CNc2cncc(-n3cccn3)n2)ccn1,6.26
14,O=C(CC(F)(F)F)Nc1cc(F)ccc1OCC1CCCO1 (centres undefined),5.48
15,O=C(CCCc1ccccc1)N1CCC(Nc2cccnn2)CC1,-5.89
16,Cc1ccc(C(=O)N2CCN(CCc3ccccc3)CC2)c(=O)[nH]1,-7.1
17,COc1ccc(CNCC2CNc3cc(C)nn3C2)cn1 (centres undefined),-16.5
18,CC(C)c1n[nH]c(C2CN(C(=O)c3ccnc(C4CC4)n3)CCO2)n1 (centres undefined),-12.6
19,CC(=O)Nc1nc(C(=O)NC(C)c2ccncc2)cs1 (centres undefined),-6.5
20,Cc1cc(C[S+]([O-])CC(=O)NCC(C)C)no1 (centres undefined),-4.17
21,CCc1nc(C2CCCN2CC(=O)Nc2c(C)n[nH]c2C)no1 (centres undefined),-3.79
22,CCOc1ccc(Cl)c(C(=O)N2CCN(C(=O)c3ccoc3C)CC2)n1,-6.69

row,Compound,cytotoxicity at 10 µM [%]
1,CNC(=O)NC(=O)CN1CCC(c2cccc(F)c2)C1 (centres undefined),-8.75
2,O=C(N1CCOCC1)N1CCC2(CCNC2)C1 (centres undefined),-2.89
3,CC1c2ncc(COc3cccnc3)n2CCN1C(=O)C1=CCCCC1 (centres undefined),3.39
4,COCc1nn(C(C)C)c2c1CCN(Cc1ccc(C)s1)C2,-5.82
5,CCN1CCn2c(C)cnc2C12CCN(C(=O)COC)CC2,6.5
6,O=C1C[C@H]2[C@@H](CCN2C(=O)c2ccoc2)N1CCN1CCOCC1,-5.26
7,COCC1CN(Cc2ccoc2)Cc2nnn(C)c21 (centres undefined),-3.73
8,Cc1cccc(CN2CCCC3(CCC(=O)N3CCN(C)C)CC2)n1 (centres undefined),-0.891
9,O=C1N(c2ccsc2)CCC12CCCN(Cc1ccccn1)C2 (centres undefined),2.03
10,CC1=N[C@@]2(CC[C@@H]3CN(CC(=O)N(C)C)C[C@@H]32)C(=O)N1CC(C)C,9.66
11,COCCN1CCC2(COCc3cnc(N(C)C)nc32)C1 (centres undefined),1.39
12,Cn1cc(CN2CCn3cc(Cn4cccn4)nc3C2)cn1,4.49
13,O=C(NCC1CC1)C1CCC2(CCN(C(=O)c3ccncc3)CC2)O1 (centres undefined),-0.0368
14,COC[C@H]1CC[C@@H]2[C@@H](CCN2Cc2ccco2)O1,-137
15,COCc1ncn2c1CN(C(=O)c1ccc3ccccc3n1)CC2,8.42
16,OC(CN1CCN(Cc2cc(F)ccc2F)CC1)C1CC1 (centres undefined),0.353
17,Cc1cnc(N2CCn3c(CN4CCOCC4)nnc3C2)nc1,-153
18,CCc1ncnc2c1CCN(Cc1ccc3c(c1)OCO3)CC2,-139
19,CN(C)C(=O)N1C[C@H](Oc2ccccn2)[C@H]2OCCC[C@H]21,6.07
20,Cc1cccc(CN2CC[C@@H]3[C@@H]2CCN3C(=O)c2cc(C)oc2C)n1,-4.42
21,O=C1CC2(CCN(CC3CC3)C2)CN1c1cccc(F)c1 (centres undefined),-6.25
